The record followed here is ChEMBL document CHEMBL4673344, “Novel substituted N-benzyl(oxotriazinoindole) inhibitors of aldose reductase exploiting ALR2 unoccupied interactive pocket” (Bioorg Med Chem, 2021).

In one series the test system is ALR1. The series can be described thus: Inhibition of Wistar rat kidney ALR1 assessed as reduction in NADPH consumption using sodium D-glucuronate as substrate at 100 uM incubated for 1 min and measured up to 4 mins by spectrophotometric analysis relative to control. The series is classed as tissue-based. The settings on record: rat kidney ALR1 (aldehyde reductase) enzyme, probe sodium D-glucuronate. In a few lines: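 Enzyme: ALR1 isolated from rat kidneys. Activity was followed spectrophotometrically as NADPH consumption at 340 nm and expressed as decrease in O.D./s/mg protein. Inhibition is given as % of enzyme inhibition at 100 μM inhibitor.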

The nature of series [1]: Inhibition of Wistar rat lens ALR2 assessed as reduction in NADPH consumption using D,L-glyceraldehyde as substrate incubated for 1 min and measured up to 4 mins by spectrophotometric analysis. The series is classed as tissue-based. In a few lines: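 ALR2 was isolated from rat eye lenses and assayed for reduction of D,L-glyceraldehyde. NADPH consumption was read spectrophotometrically at 340 nm, with activity expressed as decrease in O.D./s/mg protein. The IC50 was derived from inhibition of this activity.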

For series [2], the species on record is Rattus norvegicus. The series is described as follows: Selectivity index, ratio of IC50 for Wistar rat kidney ALR1 to IC50 for Wistar rat lens ALR2. In a few lines:
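Selectivity factor S_F = IC50(ALR1)/IC50(ALR2). ALR1 came from rat kidneys and ALR2 from rat eye lenses with D,L-glyceraldehyde as substrate. Both were assayed spectrophotometrically by NADPH consumption at 340 nm.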

A short description of series [3]: Inhibition of Wistar rat kidney ALR1 assessed as reduction in NADPH consumption using sodium D-glucuronate as substrate incubated for 1 min and measured up to 4 mins by spectrophotometric analysis. The class given is tissue-based. The method, boiled down:
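Aldehyde reductase (ALR1) was isolated from rat kidneys. Activity was monitored spectrophotometrically by NADPH consumption at 340 nm, expressed as decrease in O.D./s/mg protein. The IC50 was determined from inhibition of this activity.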

For series [4], the species on record is Rattus norvegicus. The series is described as follows: Potency index, ratio of IC50 of OTI-6 to IC50 of compound for inhibition of Wistar rat lens ALR2 assessed as reduction in NADPH consumption using D,L-glyceraldehyde as substrate incubated for 1 min and measured up to 4 mins by spectrophotometric analysis. The class given is tissue-based.

As a reminder, the inhibition is the percentage by which the read-out fell short of the control. In general, IC50 refers to the point on the concentration scale where inhibition reaches its midpoint. Usually pIC50 stands for −log10 of the IC50, conventionally taken in molar units. As to `N#Cc1ccccc1Cn1nc2c3ccccc3n(CC(=O)O)c2nc1=O`, the inhibition at 4 min, 100 µM in the series with ALR1 was found to be 51%. In series [1], the IC50 came out at 76 nM and the pIC50 is listed as 7.12. In addition, the Ratio IC50 in the series filed under Rattus norvegicus [2] is above 1330. The IC50 in series [3] was above 100000 nM.
As for `NC(=O)c1ccccc1Cn1nc2c3ccccc3n(CC(=O)O)c2nc1=O`, in the series with ALR1, the inhibition at 4 min, 100 µM worked out at 50%. Also, the Ratio IC50 in the series listed under Rattus norvegicus [4] is 2; in the series filed under Rattus norvegicus [2], above 424. In addition, the half-inhibitory concentration (IC50) is 236 nM in series [1] and above 100000 nM in series [3]. Besides, the pIC50 in series [1] came out at 6.63.
For `O=C(O)Cn1c2ccccc2c2nn(Cc3ccccc3)c(=O)nc21`, the inhibition at 4 min, 100 µM in the series with ALR1 is 38%. Further, in series [1], the IC50 came to 434 nM and the pIC50 turned out to be 6.36. The Ratio IC50 in the series listed under Rattus norvegicus [2] was above 230. In series [3], the 50% inhibitory concentration (IC50) is above 100000 nM.
In the case of `O=C(O)Cn1c2ccccc2c2nn(Cc3ccccc3CO)c(=O)nc21`, the inhibition at 4 min, 100 µM in the series on ALR1 came to 33%. Also, the figures for the Ratio IC50 in the series filed under Rattus norvegicus [4] and in the series listed under Rattus norvegicus [2] were 2 and above 410, respectively. Besides, the concentration for half-maximal inhibition (IC50) in series [1] is 241 nM; in series [3], above 100000 nM. In addition, in series [1], the pIC50 is on record as 6.61.
On to `O=C(O)Cn1c2ccccc2c2nn(Cc3ccccc3C(=O)O)c(=O)nc21`, for which the inhibition at 4 min, 100 µM in the series with ALR1 came to 62%. The results for the IC50 in series [1] and in series [3] were 139 nM and 59000 nM, respectively. Also, the pIC50 in series [1] worked out at 6.86. The Ratio IC50 in the series filed under Rattus norvegicus [2] came out at 424.
